According to ChEMBL document CHEMBL1155412, “Novel powerful water-soluble lipid immunoadjuvants inducing mouse dendritic cell maturation and B cell proliferation using TLR2 pathway” (Bioorg Med Chem Lett, 2010):
The source made the active and inactive calls. The calls are words filed in the database; no cut-off is given here.

Key:
[1] = molecular target: Toll-like receptor 2 (Mus musculus) (UniProt Q9QUN7); test: Induction of TLR2-mediated mouse spleen B cells proliferation assessed as [3H]thymidin uptake at 0.16 ug/ml after 72 hrs in the presence of antagonist anti-TLR2 antibody treated 25 mins after anti-TLR2 antibody challenge; type: functional, tissue-based
[2] = molecular target: Toll-like receptor 2 (Mus musculus) (UniProt Q9QUN7); test: Induction of TLR2-mediated mouse D1 dendritic cells maturation assessed as expression of CD54 and CD86 activation markers at 0.5 ug/ml to 5 ug/ml after 24 hrs by flow cytometry in the presence of polymyxin B; type: cell-based
[3] = molecular target: Toll-like receptor 2 (Mus musculus) (UniProt Q9QUN7); test: Induction of TLR2-mediated mouse spleen B cells proliferation assessed as [3H]thymidin uptake at 0.02 ug/ml after 72 hrs
Outline: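 Purified mouse spleen B cells cultured with analogs at indicated concentrations for 72 h; proliferation by [3H]-thymidine uptake. Stimulation index = mean cpm stimulated / mean cpm unstimulated; mean SI ± SD of three independent experiments, each in triplicate.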

[4] = molecular target: Toll-like receptor 2 (Mus musculus) (UniProt Q9QUN7); test: Induction of TLR2-mediated mouse D1 dendritic cells maturation assessed as expression of CD54 and CD86 activation markers at 0.5 ug/ml after 24 hrs by flow cytometry in the presence of antagonist anti-TLR2 antibody treated 25 mins after anti-TLR2 antibody challenge

Chain of Toll-like receptor 2 (Mus musculus) (Q9QUN7 whole entry): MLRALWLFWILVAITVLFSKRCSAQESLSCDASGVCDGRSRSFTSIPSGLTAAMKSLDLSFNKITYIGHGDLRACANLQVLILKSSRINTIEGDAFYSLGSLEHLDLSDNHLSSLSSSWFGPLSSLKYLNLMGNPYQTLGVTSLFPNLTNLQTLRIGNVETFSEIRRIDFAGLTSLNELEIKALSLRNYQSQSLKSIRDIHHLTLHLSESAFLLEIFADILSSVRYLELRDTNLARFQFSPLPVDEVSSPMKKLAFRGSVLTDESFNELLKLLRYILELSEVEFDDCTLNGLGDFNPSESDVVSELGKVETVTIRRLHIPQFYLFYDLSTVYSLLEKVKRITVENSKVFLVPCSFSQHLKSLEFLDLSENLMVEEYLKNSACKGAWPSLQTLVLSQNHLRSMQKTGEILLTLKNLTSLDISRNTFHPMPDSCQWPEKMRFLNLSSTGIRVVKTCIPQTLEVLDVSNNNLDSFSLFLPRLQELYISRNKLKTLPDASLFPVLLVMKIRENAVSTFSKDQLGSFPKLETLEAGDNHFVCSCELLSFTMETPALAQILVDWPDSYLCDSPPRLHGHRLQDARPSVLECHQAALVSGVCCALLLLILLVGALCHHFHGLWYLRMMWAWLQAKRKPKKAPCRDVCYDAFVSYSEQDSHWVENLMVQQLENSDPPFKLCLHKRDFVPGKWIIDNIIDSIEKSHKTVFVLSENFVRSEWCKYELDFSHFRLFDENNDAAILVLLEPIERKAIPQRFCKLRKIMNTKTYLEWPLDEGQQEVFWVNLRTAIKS

Activity [1] | Activity [2] | Activity [3] | Activity [4] | Structure (SMILES)
inactive | Active | Active | inactive | CCCCCCCCCCCCCCCC(=O)N[C@@H](CSC[C@@H](COC(=O)CCCCCCCCCCCCCCC)OC(=O)CCCCCCCCCCCCCCC)C(=O)N[C@@H](C)C(=O)NCC(=O)NCCOCCOCCOCCOCCOCCOCCOCCOCCOCCOCCOCCOCCOCCOCCOCCOCCOCCOCCOCCOCCOCCOCCOCCOCCOCCOCCOCCOCCOCCOCCOCCOCCOCCOCCOCCOCCOCCOCCOCCOCCOCCOCCOCCOCCOC
inactive | Active | Active | inactive | CCCCCCCCCCCCCCCC(=O)OC[C@H](CSC[C@H](NC(=O)COCCOCCOCCOCCOCCOCCOCCOCCOCCOCCOCCOCCOCCOCCOCCOCCOCCOCCOCCOCCOCCOCCOCCOCCOCCOCCOCCOCCOCCOCCOCCOCCOCCOCCOCCOCCOCCOCCOCCOCCOCCOCCOCCOCCOC)C(=O)N[C@@H](C)C(=O)NCC(=O)O)OC(=O)CCCCCCCCCCCCCCC
inactive | Active | Active | inactive | CCCCCCCCCCCCCCCC(=O)OC[C@H](CSC[C@H](N)C(=O)N[C@@H](C)C(=O)NCC(=O)NCCSSCCNC(=O)CNC(=O)OCCOCCOCCOCCOCCOCCOCCOCCOCCOCCOCCOCCOCCOCCOCCOCCOCCOCCOCCOCCOCCOCCOCCOCCOCCOCCOCCOCCOCCOCCOCCOCCOCCOCCOCCOCCOCCOCCOCCOCCOCCOCCOCCOCCO)OC(=O)CCCCCCCCCCCCCCC
inactive | Active | Active | inactive | CCCCCCCCCCCCCCCC(=O)OC[C@H](CSC[C@H](N)C(=O)N[C@@H](C)C(=O)NCC(=O)NCCOCCOCCOCCOCCOCCOCCOCCOCCOCCOCCOCCOCCOCCOCCOCCOCCOCCOCCOCCOCCOCCOCCOCCOCCOCCOCCOCCOCCOCCOCCOCCOCCOCCOCCOCCOCCOCCOCCOCCOCCOCCOCCOCCOCCOC)OC(=O)CCCCCCCCCCCCCCC
